According to ChEMBL document CHEMBL2040734, “Benzothiazoles: search for anticancer agents” (2012):

Experiments:
Assay type in all cases: functional
T47D = assay: Cytotoxicity against human T47D cells assessed as cell growth at 0.01 uM after 48 hrs by sulforhodamine B assay; settings: read-out: Activity
MDA-MB-468 = assay: Cytotoxicity against human MDA-MB-468 cells assessed as cell growth at 0.01 uM after 48 hrs by sulforhodamine B assay; settings: MDA-MB-468, 48 h, read-out: Activity
EKVX = assay: Cytotoxicity against human EKVX cells assessed as cell growth at 0.1 uM after 48 hrs by sulforhodamine B assay; settings: read-out: Activity
Outline: (§1)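 Five-dose NCI panel run at 0.01, 0.1, 1, 10 and 100 µM. Cells were in RPMI 1640 with 5% FBS and 2 mM L-glutamine, seeded at 5000–40,000 cells/well and pre-incubated 24 h. Drug was diluted from a DMSO stock into medium with 50 µg/ml gentamicin. Exposure was 48 h at 37 °C, 5% CO2. Cells were fixed with cold TCA and stained with 0.4% SRB, read at 515 nm. Percent growth came from time-zero, control and test absorbances.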

HCT-15 = assay: Cytotoxicity against human HCT15 cells assessed as cell growth at 0.1 uM after 48 hrs by sulforhodamine B assay; settings: HCT-15, 48 h, read-out: Activity; outline: as §1
UACC-62 = assay: Cytotoxicity against human UACC62 cells assessed as cell growth at 0.1 uM after 48 hrs by sulforhodamine B assay; settings: UACC-62, 48 h, read-out: Activity
SK-MEL-28 = assay: Cytotoxicity against human SK-MEL-28 cells assessed as cell growth at 100 uM after 48 hrs by sulforhodamine B assay; settings: SK-MEL-28, 48 h, read-out: Activity
NCI/ADR-RES = assay: Cytotoxicity against human NCI/ADR-RES cells assessed as cell growth at 100 uM after 48 hrs by sulforhodamine B assay; settings: read-out: Activity
COLO 205 [1] = assay: Cytotoxicity against human COLO205 cells assessed as cell growth at 1 uM after 48 hrs by sulforhodamine B assay; settings: COLO 205, 48 h, read-out: Activity
Outline: (§2)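 NCI-60 five-dose screen. Cells were grown in RPMI 1640 with 5% FBS and 2 mM L-glutamine and preincubated 24 h. Compound (DMSO stock) was tested at 0.01, 0.1, 1, 10 and 100 µM for 48 h at 37 °C. Cells were fixed in situ with cold TCA (final 10%) and stained with 0.4% SRB. A515 was read, and percent growth was calculated against time-zero and control plates.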

KM12 [2] = assay: Cytotoxicity against human KM12 cells assessed as cell growth at 1 uM after 48 hrs by sulforhodamine B assay; settings: KM12, 48 h, read-out: Activity
SNB-19 = assay: Cytotoxicity against human SNB19 cells assessed as cell growth at 1 uM after 48 hrs by sulforhodamine B assay; settings: SNB-19, 48 h, read-out: Activity
SK-MEL-2 = assay: Cytotoxicity against human SK-MEL-2 cells assessed as cell growth at 1 uM after 48 hrs by sulforhodamine B assay; settings: SK-MEL-2, 48 h, read-out: Activity
OVCAR-8 [3] = assay: Cytotoxicity against human OVCAR8 cells assessed as cell growth at 1 uM after 48 hrs by sulforhodamine B assay; settings: OVCAR-8, 48 h, read-out: Activity
ACHN = assay: Cytotoxicity against human ACHN cells assessed as cell growth at 1 uM after 48 hrs by sulforhodamine B assay; settings: read-out: Activity; outline: as §2
NCI-H322M [4] = assay: Cytotoxicity against human NCI-H322M cells assessed as cell growth at 10 uM after 48 hrs by sulforhodamine B assay; settings: read-out: Activity
SW-620 = assay: Cytotoxicity against human SW620 cells assessed as cell growth at 10 uM after 48 hrs by sulforhodamine B assay; settings: SW-620, 48 h, read-out: Activity
OVCAR-8 [5] = assay: Cytotoxicity against human OVCAR8 cells assessed as cell growth at 10 uM after 48 hrs by sulforhodamine B assay; settings: OVCAR-8, 48 h, read-out: Activity
PC-3 = assay: Cytotoxicity against human PC3 cells assessed as cell growth at 10 uM after 48 hrs by sulforhodamine B assay; settings: PC-3, 48 h, read-out: Activity
A549 = assay: Cytotoxicity against human A549 cells assessed as cell growth at 100 uM after 48 hrs by sulforhodamine B assay; settings: A549, 48 h, read-out: Activity; outline: as §2
SN12C = assay: Cytotoxicity against human SN12C cells assessed as cell growth at 10 '-5 M after 48 hrs by sulforhodamine B assay; settings: read-out: Activity
MDA-MB-231 = assay: Cytotoxicity against human MDA-MB-231 cells assessed as cell growth at 10 '-5 M after 48 hrs by sulforhodamine B assay; settings: MDA-MB-231, 48 h, read-out: Activity
SR = assay: Growth inhibition of human SR cells after 48 hrs by sulforhodamine B assay; settings: for CC50: read-out: LC50 (the source's name)
Outline: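 Leukemia suspension lines were grown in RPMI 1640 with 5% FBS and 2 mM L-glutamine and plated at 5000–40,000 cells/well with 24 h preincubation. They were treated at 0.01, 0.1, 1, 10 and 100 µM (DMSO stock) for 48 h at 37 °C. Settled cells were fixed with 80% TCA (16% final) and stained with 0.4% SRB in 1% acetic acid, then read at 515 nm. GI50 was calculated against time-zero and control wells.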

NCI-H322M [6] = assay: Growth inhibition of human NCI-H322M cells after 48 hrs by sulforhodamine B assay; settings: for CC50: read-out: LC50 (the source's name)
Outline: (§3)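 Adherent NCI-60 lines were grown in RPMI 1640 with 5% FBS and 2 mM L-glutamine, plated at 5000–40,000 cells/well and preincubated 24 h. They were then exposed to five concentrations (0.01–100 µM, from a DMSO stock) for 48 h at 37 °C, 5% CO2. Cells were fixed with cold TCA (10% final, 60 min, 4 °C) and stained with 0.4% SRB. Dye was solubilized in 10 mM Tris base and A515 read. GI50 was derived from time-zero, control and treated absorbances.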

COLO 205 [7] = assay: Growth inhibition of human COLO205 cells after 48 hrs by sulforhodamine B assay; settings: COLO 205, 48 h; for CC50: read-out: LC50 (the source's name)
Outline: (§4)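 Cells were in RPMI 1640 with 5% FBS and pre-incubated 24 h. Read-out was TCA fixation, SRB staining and absorbance at 515 nm. GI50 was the concentration where [(Ti−Tz)/(C−Tz)]×100 = 50, taken from log concentration vs % growth curves. It is given as ">" the top concentration when not reached.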

KM12 [8] = assay: Growth inhibition of human KM12 cells after 48 hrs by sulforhodamine B assay; settings: KM12, 48 h; for CC50: read-out: LC50 (the source's name); outline: as §3
BT-549 = assay: Growth inhibition of human BT549 cells after 48 hrs by sulforhodamine B assay; settings: BT-549, 48 h; outline: as §4
HOP-62 = assay: Cytotoxicity against human HOP62 cells assessed as cell growth at 0.01 uM after 48 hrs by sulforhodamine B assay; settings: HOP-62, 48 h, read-out: Activity; outline: as §1
NCI-H23 = assay: Cytotoxicity against human NCI-H23 cells assessed as cell growth at 0.01 uM after 48 hrs by sulforhodamine B assay; settings: NCI-H23, 48 h, read-out: Activity

Structure (SMILES)	growth at 0.01 µM (T47D)	growth at 0.01 µM (MDA-MB-468)	growth at 0.1 µM (EKVX)	growth at 0.1 µM (HCT-15)	growth at 0.1 µM (UACC-62)	growth at 100 µM (SK-MEL-28)	growth at 100 µM (NCI/ADR-RES)	growth at 1 µM (COLO 205 [1])	growth at 1 µM (KM12 [2])	growth at 1 µM (SNB-19)	growth at 1 µM (SK-MEL-2)	growth at 1 µM (OVCAR-8 [3])	growth at 1 µM (ACHN)	growth at 10 µM (NCI-H322M [4])	growth at 10 µM (SW-620)	growth at 10 µM (OVCAR-8 [5])	growth at 10 µM (PC-3)	growth at 100 µM (A549)	growth at 10 µM (SN12C)	growth at 10 µM (MDA-MB-231)	other results
Clc1cccc(Cl)c1Nc1nc2cccc(Cl)c2s1	95%	89%	82%	99%	86%	-69%	-55%	74%	62%	68%	71%	58%	60%	-83%	-86%	-71%	-68%	-55%	-71.5%	-66.8%	GI50 (SR): 1.03 µM; TGI (SR): 3.24 µM; CC50 (SR): > 100 µM; GI50 (NCI-H322M [6]): 1.46 µM; TGI (NCI-H322M [6]): 3.01 µM; CC50 (NCI-H322M [6]): 6.19 µM; GI50 (COLO 205 [7]): 1.4 µM; TGI (COLO 205 [7]): 2.81 µM; CC50 (COLO 205 [7]): 5.67 µM; GI50 (KM12 [8]): 1.2 µM; TGI (KM12 [8]): 2.48 µM; CC50 (KM12 [8]): 5.15 µM; GI50 (BT-549): 1.5 µM; TGI (BT-549): 3.01 µM; growth at 0.01 µM (HOP-62): 104%; growth at 0.01 µM (NCI-H23): 95%
Cc1ccc2nc(Nc3c(C)cccc3C)sc2c1	94%	88%	89%	98%	85%	55%	46%	82%	55%	61%	67%	89%	84%	67%	22%	67%	49%	69%	50%	47%	GI50 (SR): 0.412 µM; TGI (SR): > 100 µM; CC50 (SR): > 100 µM; GI50 (NCI-H322M [6]): > 100 µM; TGI (NCI-H322M [6]): > 100 µM; CC50 (NCI-H322M [6]): > 100 µM; TGI (COLO 205 [7]): > 100 µM; CC50 (COLO 205 [7]): > 100 µM; GI50 (KM12 [8]): 1.55 µM; TGI (KM12 [8]): > 100 µM; CC50 (KM12 [8]): > 100 µM; TGI (BT-549): > 100 µM; CC50 (BT-549; read-out: LC50 (the source's name)): > 100 µM; growth at 0.01 µM (HOP-62): 109%; growth at 0.01 µM (NCI-H23): 94%
